Measured values from ChEMBL document CHEMBL4371064, “Erythrofordins D and E, two new cassaine-type diterpenes from Erythrophleum suaveolens” (2019).

How the values were obtained:
Type in all cases: functional
[1] = system: K562; assay: Growth inhibition of human K562 cells incubated for 48 hrs by sulforhodamine B assay; details: K562, 48 h
How it was run: (§1)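 Run in the NCI-60 human tumour cell line panel with dose-response testing. GI50 was determined for each cell line from its dose-response data.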

[2] = system: RPMI-8226; assay: Growth inhibition of human RPMI8226 cells incubated for 48 hrs by sulforhodamine B assay; details: RPMI-8226, 48 h; how it was run: as §1
[3] = system: HOP-92; assay: Growth inhibition of human HOP92 cells incubated for 48 hrs by sulforhodamine B assay; details: HOP-92, 48 h; how it was run: as §1
[4] = system: NCI-H322M; assay: Growth inhibition of human NCI-H322M cells incubated for 48 hrs by sulforhodamine B assay; how it was run: as §1
[5] = system: NCI-H522; assay: Growth inhibition of human NCI-H522 cells incubated for 48 hrs by sulforhodamine B assay; details: NCI-H522, 48 h; how it was run: as §1
[6] = system: COLO 205; assay: Growth inhibition of human COLO205 cells incubated for 48 hrs by sulforhodamine B assay; details: COLO 205, 48 h; how it was run: as §1
[7] = system: HCT-116; assay: Growth inhibition of human HCT116 cells incubated for 48 hrs by sulforhodamine B assay; details: HCT-116, 48 h; how it was run: as §1
[8] = system: KM12; assay: Growth inhibition of human KM12 cells incubated for 48 hrs by sulforhodamine B assay; details: KM12, 48 h; how it was run: as §1
[9] = system: SF-539; assay: Growth inhibition of human SF539 cells incubated for 48 hrs by sulforhodamine B assay; details: SF-539, 48 h; how it was run: as §1
[10] = system: SNB-75; assay: Growth inhibition of human SNB75 cells incubated for 48 hrs by sulforhodamine B assay; details: SNB-75, 48 h; how it was run: as §1
[11] = system: U-251; assay: Growth inhibition of human U251 cells incubated for 48 hrs by sulforhodamine B assay; details: U-251, 48 h
How it was run: (§2)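 Tested in the NCI 60-human-tumour-cell-line screen using the five-dose format. GI₅₀ was derived from each cell line's dose-response. TGI and LC₅₀ were derived from the same dose-response data.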

[12] = system: LOX IMVI; assay: Growth inhibition of human LOXIMVI cells incubated for 48 hrs by sulforhodamine B assay; how it was run: as §1
[13] = system: Malme-3M; assay: Growth inhibition of human MALME-3M cells incubated for 48 hrs by sulforhodamine B assay; how it was run: as §1
[14] = system: M14; assay: Growth inhibition of human M14 cells incubated for 48 hrs by sulforhodamine B assay; details: M14, 48 h; how it was run: as §1
[15] = system: MDA-MB-435; assay: Growth inhibition of human MDA-MB-435 cells incubated for 48 hrs by sulforhodamine B assay; details: MDA-MB-435, 48 h; how it was run: as §1
[16] = system: SK-MEL-28; assay: Growth inhibition of human SK-MEL-28 cells incubated for 48 hrs by sulforhodamine B assay; details: SK-MEL-28, 48 h; how it was run: as §1
[17] = system: SK-MEL-5; assay: Growth inhibition of human SK-MEL-5 cells incubated for 48 hrs by sulforhodamine B assay; details: SK-MEL-5, 48 h; how it was run: as §1
[18] = system: UACC-62; assay: Growth inhibition of human UACC62 cells incubated for 48 hrs by sulforhodamine B assay; details: UACC-62, 48 h; how it was run: as §2
[19] = system: IGROV-1; assay: Growth inhibition of human IGROV1 cells incubated for 48 hrs by sulforhodamine B assay; details: IGROV-1, 48 h; how it was run: as §1
[20] = system: OVCAR-3; assay: Growth inhibition of human OVCAR3 cells incubated for 48 hrs by sulforhodamine B assay; details: OVCAR-3, 48 h; how it was run: as §1
[21] = system: OVCAR-5; assay: Growth inhibition of human OVCAR5 cells incubated for 48 hrs by sulforhodamine B assay; details: OVCAR-5, 48 h; how it was run: as §1
[22] = system: NCI/ADR-RES; assay: Growth inhibition of human NCI/ADR-RES cells incubated for 48 hrs by sulforhodamine B assay; how it was run: as §1
[23] = system: CAKI-1; assay: Growth inhibition of human Caki1 cells incubated for 48 hrs by sulforhodamine B assay; details: CAKI-1, 48 h; how it was run: as §1
[24] = system: RXF 393; assay: Growth inhibition of human RXF393 cells incubated for 48 hrs by sulforhodamine B assay; details: RXF 393, 48 h; how it was run: as §1
[25] = system: SN12C; assay: Growth inhibition of human SN12C cells incubated for 48 hrs by sulforhodamine B assay; how it was run: as §1
[26] = system: TK-10; assay: Growth inhibition of human TK10 cells incubated for 48 hrs by sulforhodamine B assay; details: TK-10, 48 h; how it was run: as §2
[27] = system: UO-31; assay: Growth inhibition of human UO31 cells incubated for 48 hrs by sulforhodamine B assay; details: UO-31, 48 h; how it was run: as §2
[28] = system: PC-3; assay: Growth inhibition of human PC3 cells incubated for 48 hrs by sulforhodamine B assay; details: PC-3, 48 h; how it was run: as §1
[29] = system: MCF7; assay: Growth inhibition of human MCF7 cells incubated for 48 hrs by sulforhodamine B assay; details: MCF7, 48 h; how it was run: as §1
[30] = system: Hs-578T; assay: Growth inhibition of human Hs578T cells incubated for 48 hrs by sulforhodamine B assay; how it was run: as §1
[31] = system: MDA-MB-468; assay: Growth inhibition of human MDA-MB-468 cells incubated for 48 hrs by sulforhodamine B assay; details: MDA-MB-468, 48 h; how it was run: as §1
[32] = read-out: pLC50 (the source's name) (converted)

COC(=O)/C=C1\CC[C@H]2[C@@H](CC(=O)[C@H]3C(C)(C)C(=O)CC[C@]23C)[C@H]1C
GI50 [1]: 1.15 µM | LC50 [1]: > 34.7 µM | TGI ([1]; read-out: pTGI (converted)): 5.37 µM | GI50 [2]: 1.29 µM | LC50 [2]: > 34.7 µM | TGI ([2]; read-out: pTGI (converted)): 22.4 µM | GI50 [3]: 1 µM | LC50 [3]: > 34.7 µM | TGI ([3]; read-out: pTGI (converted)): 3.47 µM | GI50 [4]: 0.813 µM | LC50 [4]: 27.5 µM | TGI ([4]; read-out: pTGI (converted)): 2.51 µM | GI50 [5]: 0.166 µM | LC50 [5]: > 34.7 µM | TGI ([5]; read-out: pTGI (converted)): 0.977 µM | GI50 [6]: 1.23 µM | LC50 [6]: > 34.7 µM | TGI ([6]; read-out: pTGI (converted)): 5.37 µM | GI50 [7]: 0.646 µM | LC50 [7]: 2.88 µM | TGI ([7]; read-out: pTGI (converted)): 1.38 µM | GI50 [8]: 1.23 µM | LC50 (concentration killing 50% of cells) [8]: 24 µM | TGI ([8]; read-out: pTGI): 5.25 µM | GI50 [9]: 0.575 µM | LC50 [9]: 2.09 µM | TGI ([9]; read-out: pTGI (converted)): 1.1 µM | GI50 [10]: 0.55 µM | LC50 (concentration killing 50% of cells) [10]: 2.63 µM | TGI ([10]; read-out: pTGI (converted)): 1.2 µM | GI50 [11]: 0.646 µM | LC50 [11]: 2.63 µM | TGI ([11]; read-out: pTGI (converted)): 1.32 µM | GI50 [12]: 0.692 µM | LC50 [12]: 5.25 µM | TGI ([12]; read-out: pTGI (converted)): 1.66 µM | GI50 [13]: 0.724 µM | LC50 [13]: 6.92 µM | TGI ([13]; read-out: pTGI (converted)): 1.66 µM | GI50 [14]: 1.15 µM | LC50 [14]: 20 µM | TGI ([14]; read-out: pTGI (converted)): 4.27 µM | GI50 [15]: 1.07 µM | LC50 [15]: 20.4 µM | TGI ([15]; read-out: pTGI (converted)): 3.8 µM | GI50 [16]: 1.17 µM | LC50 [16]: > 34.7 µM | TGI ([16]; read-out: pTGI (converted)): 5.01 µM | GI50 [17]: 0.708 µM | LC50 [17]: 3.16 µM | TGI ([17]; read-out: pTGI (converted)): 1.48 µM | GI50 [18]: 0.832 µM | LC50 [18]: 11.5 µM | TGI ([18]; read-out: pTGI (converted)): 2.29 µM | GI50 [19]: 1.29 µM | LC50 [19]: > 34.7 µM | TGI ([19]; read-out: pTGI (converted)): 7.59 µM | GI50 [20]: 0.661 µM | LC50 [20]: 2.51 µM | TGI ([20]; read-out: pTGI (converted)): 1.29 µM | GI50 [21]: 0.776 µM | LC50 [21]: 21.4 µM | TGI ([21]; read-out: pTGI (converted)): 2.34 µM | GI50 [22]: 0.741 µM | CC50 [22, 32]: > 34.7 µM | TGI ([22]; read-out: pTGI (converted)): 1.91 µM | GI50 [23]: 0.661 µM | LC50 [23]: 2.95 µM | TGI ([23]; read-out: pTGI (converted)): 1.38 µM | GI50 [24]: 0.776 µM | CC50 [24, 32]: > 34.7 µM | TGI ([24]; read-out: pTGI (converted)): 2.57 µM | GI50 [25]: 0.513 µM | LC50 [25]: > 34.7 µM | TGI ([25]; read-out: pTGI (converted)): 1.86 µM | GI50 [26]: 0.794 µM | LC50 (lethal concentration killing 50% of cells) [26]: 14.8 µM | TGI ([26]; read-out: pTGI (converted)): 2.4 µM | GI50 [27]: 0.55 µM | LC50 [27]: 2.24 µM | TGI ([27]; read-out: pTGI (converted)): 1.1 µM | GI50 [28]: 0.933 µM | CC50 [28, 32]: > 34.7 µM | TGI ([28]; read-out: pTGI (converted)): 2.75 µM | GI50 [29]: 0.955 µM | CC50 [29, 32]: > 34.7 µM | TGI ([29]; read-out: pTGI): > 34.7 µM | GI50 [30]: 0.417 µM | LC50 [30]: > 34.7 µM | TGI ([30]; read-out: pTGI (converted)): 1.66 µM | GI50 [31]: 1.7 µM | CC50 [31, 32]: > 34.7 µM | TGI ([31]; read-out: pTGI (converted)): 12.3 µM
